# Screening data deposited in PubChem by Sanford-Burnham Center for Chemical Genomics.
# LMPTP inh: blocks human LMPTP phosphatase; inhibition, % at 20 µM; P24666; actives 0.22% (n = 360,000); recombinant LMPTP-A, OMFP fluorogenic substrate, fluorescence intensity;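 active means compounds that cut the enzyme signal by at least half of the control window in the single-dose screen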;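 further: plate controls were DMSO wells with enzyme plus substrate for no effect and substrate without enzyme for full effect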
#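 Test system: LMPTP-A phosphatase enzyme. Amount: LMPTP-A at 0.625 nM final in the reaction. Reagent: OMFP substrate, 400 µM final. Times: 50 min at room temperature. Signal: endpoint fluorescence intensity from OMFP dephosphorylation. Read-out basis: % inhibition. Benchmarks: no-enzyme and uninhibited controls.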
# STEP block: STEP (human) phosphatase inhibition | P54829 | recombinant STEP, OMFP fluorogenic substrate, fluorescence | inhibition, % at 20 µM | actives 0.25% (n = 360,000) | AID 588621;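 active means inhibition at 20 µM, scaled per plate between control wells, above about 37%, limit read from the data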;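 further: 0% = DMSO with enzyme and substrate and 100% = substrate only without enzyme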
# Target sequence (P54829 whole entry, looked up): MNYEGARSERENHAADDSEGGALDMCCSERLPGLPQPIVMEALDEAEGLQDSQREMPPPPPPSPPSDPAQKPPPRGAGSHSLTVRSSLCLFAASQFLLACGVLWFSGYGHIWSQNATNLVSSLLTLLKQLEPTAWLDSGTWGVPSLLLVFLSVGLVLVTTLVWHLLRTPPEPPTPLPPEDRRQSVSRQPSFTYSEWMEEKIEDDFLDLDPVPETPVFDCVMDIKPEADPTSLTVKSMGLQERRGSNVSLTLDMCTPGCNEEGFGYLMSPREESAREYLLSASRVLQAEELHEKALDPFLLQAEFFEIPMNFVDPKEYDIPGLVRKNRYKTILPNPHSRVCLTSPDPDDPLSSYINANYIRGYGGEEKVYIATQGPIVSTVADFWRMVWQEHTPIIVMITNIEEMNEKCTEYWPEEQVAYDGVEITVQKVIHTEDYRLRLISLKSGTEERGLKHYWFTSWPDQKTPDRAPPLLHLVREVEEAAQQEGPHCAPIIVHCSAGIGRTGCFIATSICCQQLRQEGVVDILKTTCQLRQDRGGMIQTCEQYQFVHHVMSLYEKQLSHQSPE
#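 Test system: STEP tyrosine phosphatase / Reagent: OMFP at 25 µM / Doses: 20 µM, 1% DMSO / Read-out: percent inhibition scaled to no-enzyme and uninhibited-enzyme controls, plate-pattern corrected / Detection: FITC-channel fluorescence of OMFP product / Medium: Bis-Tris buffer pH 6.0, 2.5 mM DTT, 0.005% Tween 20 / Schedule: 20 min at room temperature, dark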
# SUMO1-SIM PPI: SUMO1-SIM interaction modulation. P63165. SUMO1 binding to a labelled peptide, TR-FRET, 1 h. inhibition, % at 20 µM. actives 0.33% (n = 360,000). AID 602429; in the data active means inhibition above about 37%
# Target sequence (P63165 whole entry, looked up): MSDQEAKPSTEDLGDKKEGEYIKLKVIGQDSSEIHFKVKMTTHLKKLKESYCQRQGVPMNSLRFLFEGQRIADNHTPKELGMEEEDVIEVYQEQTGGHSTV
# Scp-1 inhibitor: Scp-1 (human) phosphatase inhibition. Q9GZU7. Recombinant Scp1, phosphopeptide, malachite green phosphate absorbance. inhibition, % at 20 µM. actives 0.88% (n = 340,000). AID 493091;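 active means inhibition above about 50% at 20 µM, limit read from the data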;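 further: plate controls were DMSO wells with enzyme for no effect and wells lacking enzyme for full effect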
#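 Material: truncated SCP-1 phosphatase (76-261aa) / Buffer or medium: 50 mM Tris acetate pH 5.5, 0.005% Tween-20, 10 mM MgCl2 / Compound dosing: one concentration, 20 µM, with 1.0% DMSO / Incubation: 45 min room-temperature reaction, 5 min colour, 30 min stabiliser / Detection: colorimetric free-phosphate detection, absorbance 630 nm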
# DNMT1 block: blocks human DNA methyltransferase DNMT1; P26358; DNMT1 molecular beacon, Hinp1I cleavage, fluorescence; inhibition (reported as % activation of signal), % at 10 µM; actives 0.83% (n = 360,000); in the data active means inhibition above about 50%
# Scp-1 conf: confirmation of human Scp-1 phosphatase inhibitors | shares compounds with Scp-1 inhibitor | recombinant SCP-1 catalytic domain, phosphate release, malachite green absorbance | inhibition, % at 20 µM | actives 61% (n = 2,500) | AID 540281;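 further: plate controls were DMSO with enzyme for no effect and buffer wells lacking enzyme for full effect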
# MG interference: colorimetric interference in Scp-1 counter-screen; shares compounds with Scp-1 inhibitor; Colorimetric interference counterscreen, malachite green absorbance 630 nm; apparent inhibition (interference), % at 20 µM; 2,500 tested, under 10 active; AID 540313;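 further: compounds added after enzyme reaction finished so only phosphate colour detection is probed; plate controls were DMSO wells with completed Scp-1 reaction for no effect and substrate wells lacking enzyme for full effect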
# Scp1 DSF: binds human Scp-1, shifting its melting temperature; actives 25% (n = 1,500); AID 540329; thermal shift relative to vanadate control, % at 40 µM; shares compounds with Scp-1 inhibitor; Recombinant SCP1, Sypro Orange thermal shift Tm;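 active means substances whose mean melting-temperature shift, as a percentage of the reference inhibitor's shift, reaches about 5.3%, limit read from the data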;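 further: 0% = Tm of DMSO wells and 100% = Tm with sodium orthovanadate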
# Beacon interf DR: beacon fluorescence artifact, dose response counter-screen; IC50, µM; 200 tested, under 10 active; AID 602382; shares compounds with DNMT1 block; molecular beacon fluorescence, spectral interference counter-screen; call rule not given here
# DNMT1 inh conf: confirmation of human DNMT1 inhibitors; actives 8% (n = 2,300); inhibition, % at 10 µM; shares compounds with DNMT1 block; AID 602385; DNMT1 molecular beacon HinP1I cleavage, fluorescence;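 active means average inhibition of at least 30% in the single-concentration confirmation test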
# Beacon interf: counter-screen for DNMT1 inhibitors: spectral interference; actives 1% (n = 2,300); AID 602387; shares compounds with DNMT1 block; activation (fluorescence interference), % at 10 µM; DNMT1 molecular beacon spectral interference counterscreen, fluorescence 485/520;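 active means activation of at least 30% at 10 µM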;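 further: DNMT1 catalytic domain with a HinP1I cleavage step and a FAM/dabcyl DNA beacon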
# * = called active by the depositor; · = no result shown. Sampled rows, rich in hits. Any-hit rate of the full collection: about 1.8%.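 How the source made its calls, unless noted: active means inhibition of at least 30% at 20 µM; inactive means the rest.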
SMILES,LMPTP inh,STEP block,SUMO1-SIM PPI,Scp-1 inhibitor,DNMT1 block,Scp-1 conf,MG interference,Scp1 DSF,DNMT1 inh conf,Beacon interf,others
CN(CC(=O)Nc1ccc(F)cc1)C(=O)c1cc(-c2ccco2)nc2ccccc12,28.4,2.6,3.4,70.4*,84.2*,62.0*,-13.1,8.9*,9.0,3.5,
O=C(CSc1ccccn1)Nc1ccc2c(c1)C(=O)c1ccccc1C2=O,49.0,40.7*,35.3,107.5*,87.0*,68.8*,0.1,7.8*,12.8,-6.3,
O=C(O)c1cscc1-c1cccc2ccccc12,-1.8,3.7,-6.2,·,3.6,·,·,·,·,·,
COc1ccc(/C=C/C(=O)NCc2cccnc2)cc1,-1.8,1.7,-2.2,-4.6,-2.3,·,·,·,·,·,
c1ccc(C[C@H]2CN=C(Nc3ccccc3)N2CC2CCCC2)cc1,1.2,·,-3.2,·,·,·,·,·,·,·,
CC(C)C(=O)N1CCC1(C)C(=O)Nc1ccc2cn[nH]c2c1 (configuration not stated),-1.1,-3.1,-3.4,·,-0.8,·,·,·,·,·,
CCOCc1nnc(NC(=O)c2ccco2)s1,-3.0,1.0,0.2,-6.0,1.8,·,·,·,·,·,
C[C@H](CO)N1C[C@H](C)[C@H](CN(C)C(=O)Nc2ccnc(N3CCOCC3)c2)OCc2cnnn2CCCC1=O,-0.1,-2.4,6.0,·,3.8,·,·,·,·,·,
CCOC1=C2CN(S(=O)(=O)c3ccc(C)cc3)[C@@H](c3cccs3)C[C@H]2[C@H]2C(=O)N(c3ccccc3)C(=O)[C@H]2C1,0.7,-0.2,-3.2,·,-7.6,·,·,·,·,·,
CCOC(=O)c1ccc(N2C(=O)c3n[nH]c(C)c3C2c2ccc(OC)c(OC)c2)cc1 (configuration not stated),-0.8,1.3,3.3,57.5*,-5.3,-9.3,-4.3,·,·,·,
O=C(/C=C/c1ccco1)OCC(=O)N1CCCCC1,14.8,40.9*,-14.0,96.2*,50.3*,50.6*,-19.9,-8.3,-1.3,-0.2,
CCc1nnc(NC(=O)CSc2nc3[nH]c(=O)cc(O)c3s2)s1,0.7,1.4,12.6,0.4,3.3,·,·,·,·,·,
CCC(=O)Nc1cc(C(=O)O)ccc1S(=O)(=O)c1ccc(C)cc1,-1.4,9.0,7.1,66.9*,63.4*,56.5*,-4.9,3.6,-0.6,1.2,
CCCCNC(=O)c1ccc(Cn2c(=S)[nH]c3c([nH]c4ccc(OC)cc43)c2=O)cc1,-1.3,-1.8,5.4,-1.8,26.1,·,·,·,·,·,
CCc1cccc(NC(=O)CCS(=O)(=O)c2ccc(Br)cc2)c1,2.3,10.4,38.5,86.2*,87.6*,64.8*,-21.4,-13.8,8.9,4.5,
O=C1NC(=O)/C(=C/c2cc3c(cc2Br)OCO3)S1,-3.3,3.7,-4.9,6.2,1.7,·,·,·,·,·,
Cc1cc(C=O)c(C)n1-c1cc(C(=O)O)cc(C(=O)O)c1,-0.1,12.4,3.0,54.6*,89.1*,51.6*,-17.8,-15.7,12.8,23.7,
COc1ccc(CCC(=O)N2c3ccccc3N=C(c3ccc(C(F)(F)F)cc3)C2C(=O)NC(C)C)cc1 (configuration not stated),1.0,·,-18.9,·,·,·,·,·,·,·,
CC(=O)Nc1ccc(NC(=O)CSc2ccc(-c3cccnc3)nn2)cc1,0.3,-2.0,4.0,-6.0,-0.6,·,·,·,·,·,
COc1cccc(/C=c2\sc3nc(-c4cccs4)nn3c2=O)c1OC,0.7,1.2,24.7,-21.4,3.7,·,·,·,·,·,
O=C1CCC(C(=O)N2CCN(c3cnccn3)CC2)CN1CCc1ccc(Cl)cc1 (configuration not stated),-1.3,6.0,15.2,-4.2,1.2,·,·,·,·,·,
COc1cc(NCCCn2ccc(NC(=O)OCc3ccccc3)nc2=O)cc(OC)c1OC,-0.6,-0.9,-1.3,-10.9,-22.7,-7.4,-8.2,·,·,·,
Cc1cccc(N2CCN(C(=O)CCS(=O)(=O)c3ccc(Br)cc3)CC2C)c1 (configuration not stated),0.4,3.4,-0.3,83.9*,70.4*,73.7*,-5.7,-0.9,0.8,-0.6,
Cc1ccc2c(c1)NC(=O)C(CC(=O)Nc1ccc(CN3CCC(C)CC3)cc1)O2 (configuration not stated),0.5,-4.0,-1.8,52.4*,-2.1,-13.2,-7.3,·,·,·,
Cc1cccc(C(=O)OCC(=O)c2ccc(CC(=O)N3CCOCC3)s2)c1C,5.2,3.3,-14.0,84.8*,50.0*,60.5*,-18.6,4.2,3.7,5.1,
SMILES,LMPTP inh,STEP block,SUMO1-SIM PPI,Scp-1 inhibitor,DNMT1 block,Scp-1 conf,MG interference,Scp1 DSF,DNMT1 inh conf,Beacon interf,others
Cc1ccc(NC(=O)CN(C)C(=O)c2cc(-c3ccco3)nc3ccccc23)cc1,25.2,4.5,12.4,75.7*,75.3*,67.8*,-12.6,6.2*,11.2,4.6,
O=C(CNC(=O)C1CCCCC1)NC1CCCCC1,-0.3,-1.7,4.7,-10.2,0.1,·,·,·,·,·,
COCC(C)n1c(C)cc(C(=O)COC(=O)c2c(NC(C)=O)sc(C)c2C)c1C (configuration not stated),32.8,35.0,7.2,80.1*,29.3,42.1*,-4.3,-8.6,·,·,
Cc1ccc(-c2c(C#N)c(N)nc3c2CCCCC3)cc1,-1.2,1.8,-1.5,-4.5,4.5,·,·,·,·,·,
Cc1cc(O)c2c(c1)C(=O)[C@@]13Oc4c5c(c(O)c6c(O)cc(C)cc46)C(=O)C[C@H](O)[C@H]5[C@@H]1[C@@H](O)CC(=O)C3=C2O,4.5,2.5,-2.5,4.1,19.1,·,·,·,·,·,
COc1ccccc1/C=C1\SC(=S)N(CCC(=O)Nc2ccc(C(=O)O)c(O)c2)C1=O,11.8,5.5,4.2,-10.6,-17.7,·,·,·,·,·,
COc1ccc2nc(C)cc(N/N=C/c3cccc(OC)c3O)c2c1,13.5,4.4,-12.2,-5.7,30.0,·,·,·,·,·,
O=C(Nc1ccccc1)c1ccc2nc(-c3ccco3)c(-c3ccco3)nc2c1,42.3,4.2,32.8,70.5*,83.2*,14.9,-14.5,·,4.1,3.7,
CC(C)C(C(=O)O)N1C(=O)/C(=C/c2cccn2C)SC1=S (configuration not stated),5.1,0.6,-28.6,-10.5,9.8,·,·,·,·,·,
CCCCCc1nnc(NC(=O)Cc2cccs2)s1,6.0,9.0,3.6,68.5*,59.4*,85.3*,1.4,6.3*,9.8,2.2,
O=C1Nc2ccc(S(=O)(=O)NCc3ccco3)c3cccc1c23,2.8,-6.8,11.4,56.3*,63.1*,69.7*,1.7,-3.1,0.8,78.2*,
